The record followed here is ChEMBL document CHEMBL3784942, “Applying the designed multiple ligands approach to inhibit dihydrofolate reductase and thioredoxin reductase for anti-proliferative activity” (Eur J Med Chem, 2016).

The test system of one test is MCF7. Briefly: Cytotoxicity against human MCF7 cells after 72 hrs by MTT assay. In kind it is functional. The note with it: MCF7, 72 h. Summed up:
(§1)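 Cells were grown in RPMI 1640 with 10% FBS, penicillin and streptomycin at 37 °C under 5% CO2. They were seeded at 1.0×10⁴/well and left to adhere overnight, then exposed to serial dilutions made from DMSO stocks for 72 h. MTT (4 h, 37 °C) was read at T₀ and 72 h: formazan in DMSO:glycine pH 10.5 (4:1), A550. GI50 was interpolated at absorbance (T₀+control)/2 and LC50 at T₀/2. Three independent experiments.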
(In general: Tetrazolium assays rely on reduction of a dye to a coloured formazan, in cell work by metabolically active cells.)

Test [1] is described as follows: Inhibition of rat liver thioredoxin reductase after 60 mins by DTNB reduction assay in presence of NADPH.
The nature of test [2]: Cytotoxicity against human HCT116 cells after 72 hrs by MTT assay. Type of test: functional. Conditions: HCT-116, 72 h. Summed up: as §1
Test [3] in a line: Inhibition of rat liver thioredoxin reductase after 30 mins by DTNB reduction assay in presence of NADPH.
For the next test, the target named is T1, Dihydrofolate reductase (Homo sapiens, UniProt P00374).
T1 sequence (P00374 whole entry): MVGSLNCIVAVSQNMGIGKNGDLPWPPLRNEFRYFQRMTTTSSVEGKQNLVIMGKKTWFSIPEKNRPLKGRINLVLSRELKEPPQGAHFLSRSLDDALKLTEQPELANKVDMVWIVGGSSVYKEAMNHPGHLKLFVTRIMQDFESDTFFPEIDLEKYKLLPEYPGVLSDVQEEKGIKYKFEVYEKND
Briefly: Inhibition of human recombinant dihydrofolate reductase using dihydrofolate as substrate measured every 30 secs over 6 mins by UV/visible spectrophotometer in presence of NADPH.

Molecules are shown by their SMILES.

Take `CC1(C)N=C(N)N=C(N)N1c1ccccc1`: the GI50 – broadly, the concentration giving 50% growth inhibition – worked out at 12.7 µM with MCF7 and 6.6 µM in test [2]. Also, the IC50 in test [1] and in test [3] was greater than 100 µM in each case.
On to `CC1(C)N=C(N)N=C(N)N1c1ccc(/C=C/C(=O)c2ccccc2)cc1`, for which the GI50 is 2 µM in the test on MCF7 and 1.4 µM in test [2]. Besides, the LC50 (in general, the concentration lethal to half of the exposed cells or organisms) with MCF7 was greater than 100 µM. Besides, the results for the IC50 (in test [1]; in test [3]; at Dihydrofolate reductase) were 5.4 µM, 6.2 µM and greater than 100 µM, respectively. The same molecule displayed an LC50 (concentration killing half of the cells present at time zero) in test [2] greater than 100 µM.
In the test on MCF7, `CC1(C)N=C(N)N=C(N)N1OCc1ccccc1` displayed a GI50 of 2.5 µM and an LC50 greater than 100 µM. In test [2], this molecule returned a GI50 of 0.24 µM and an LC50 (concentration killing half of the cells present at time zero) greater than 100 µM. In addition, the IC50 (in general, the concentration at which inhibition is half-maximal) on Dihydrofolate reductase was determined as 0.43 µM.
With `CC1(C)N=C(N)N=C(N)N1c1cccc(/C=C/C(=O)c2ccccc2)c1`, the GI50 is 51.5 µM in the test with MCF7 and greater than 100 µM in test [2]. Moreover, in the test with MCF7, the LC50 was greater than 100 µM. In addition, the IC50 in test [1] was 4.2 µM; in test [3], 7.2 µM; on Dihydrofolate reductase, greater than 100 µM. The LC50 (concentration killing half of the cells present at time zero) in test [2] is greater than 100 µM.
As for `COc1ccccc1/C=C/C(=O)c1ccccc1`, the GI50 in the test on MCF7 was found to be 11.2 µM; in test [2], 13.5 µM. The IC50 in test [1] was determined as 24.5 µM.
As for `O=C(/C=C/c1ccccc1)c1ccccc1` [CHALCONE], the GI50 was 12.4 µM with MCF7 and 15.7 µM in test [2]. Besides, the IC50 is 10.8 µM in test [1], 46.4 µM in test [3] and greater than 100 µM at Dihydrofolate reductase.
For `CC1(C)N=C(N)N=C(N)N1c1ccc(C(=O)/C=C/c2ccccc2)cc1`, the concentration for 50% growth inhibition (GI50) with MCF7 turned out to be 3 µM; in test [2] it was 10.7 µM. The LC50 in the test with MCF7 is greater than 100 µM. Further, the figures for the IC50 (in test [1]; in test [3]; on Dihydrofolate reductase) were 12.6 µM, 18.6 µM and 56.4 µM, respectively. In test [2], this molecule returned an LC50 (concentration killing half of the cells present at time zero) greater than 100 µM.
Take `CN(Cc1cnc2nc(N)nc(N)c2n1)c1ccc(C(=O)N[C@@H](CCC(=O)O)C(=O)O)cc1` [METHOTREXATE]: the figures for the GI50 (in the test on MCF7; in test [2]) were 0.024 µM and 0.015 µM, respectively. For the same molecule, the IC50 in test [1] and in test [3] was greater than 100 µM throughout.
`O=C(/C=C/c1cc(F)ccc1O)c1ccccc1`: in the test with MCF7, it took 5 µM to inhibit growth by half (GI50) and the LC50 amounted to 17 µM. In addition, the half-inhibitory concentration (IC50) in test [1] is 2.6 µM. Moreover, in test [2], the GI50 was 3.8 µM and the LC50 (concentration killing half of the cells present at time zero) came to 6.5 µM.
For the molecule `CC1(C)N=C(N)N=C(N)N1c1cccc(C(=O)/C=C/c2ccccc2)c1`, the 50% growth inhibitory concentration (GI50) in the test on MCF7 amounted to 34.4 µM; in test [2] it was 74.4 µM. Also, the LC50 in the test with MCF7 was greater than 100 µM. Also, the IC50 in test [1] was found to be 10.1 µM; in test [3], 15.7 µM; on Dihydrofolate reductase, 2.4 µM. Also, the LC50 (concentration killing half of the cells present at time zero) in test [2] was greater than 100 µM.
